Reference: ChEMBL document CHEMBL4007413, “Replacing d-Glucosamine with Its l-Enantiomer in Glycosylated Antitumor Ether Lipids (GAELs) Retains Cytotoxic Effects against Epithelial Cancer Cells and Cancer Stem Cells” (J Med Chem, 2017)
The source made the active and inactive calls. The calls are words filed in the database; no cut-off is given here.

Assays:
MIA PaCa-2 [1] = assay: Cytotoxicity against human MIAPaCa2 cells assessed as decrease in cell viability after 48 hrs by MTS assay; assay type: functional; conditions: MIA PaCa-2, 48 h
In short: (§1)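 Cells were seeded at equal numbers and, after 24 h, exposed to compounds (0–30 µM) for 48 h. MTS reagent (20% v/v) was then added for 1–4 h, and OD490 was read. Cell-free medium wells served as blanks. Media were DMEM/F12 + 10% FBS for BT-474; DMEM + 10% FBS for DU-145 and MDA-MB-231; and DMEM + 10% FBS + 2.5% horse serum for MiaPaCa-2. Values are mean ± SD, n=6.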

DU-145 [2] = assay: Cytotoxicity against human DU145 cells assessed as decrease in cell viability after 48 hrs by MTS assay; assay type: functional; conditions: DU-145, 48 h; in short: as §1
BT-474 [3] = assay: Cytotoxicity against human BT474 cells assessed as decrease in cell viability after 48 hrs by MTS assay; assay type: functional; conditions: BT-474, 48 h; in short: as §1
MDA-MB-231 [4] = assay: Cytotoxicity against human MDA-MB-231 cells assessed as decrease in cell viability after 48 hrs by MTS assay; assay type: functional; conditions: MDA-MB-231, 48 h; in short: as §1
BT-474 [5] = assay: Disruption of cancer stem cells spheroids derived from human BT474 cells at >=7.5 uM after 3 days by microscopic analysis; assay type: functional, cell-based
In short: (§2)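 Cancer stem cells were isolated from BT-474 by ALDH1 activity. Equal numbers were seeded in ultra-low-adhesion wells and grown to spheroids. Spheroids were then incubated with or without compounds for 3 days. Spheroid integrity was assessed by light microscopy (×10). Viability was measured in parallel by MTS.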

DU-145 [6] = assay: Cytotoxicity against human DU145 cells assessed as decrease in cell viability up to 8 uM after 48 hrs in absence of pan-caspase inhibitor QVD-OPh by MTS assay; assay type: functional, cell-based
In short: (§3)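 DU-145 and JIMT-1 cells (DMEM + 10% FBS) were treated with compounds with or without the pan-caspase inhibitor QVD-OPh (40 µM). Viability was read by MTS: cells were seeded, treated 24 h later for 48 h, given MTS (20% v/v) for 1–4 h, and read at OD490 against cell-free blanks.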

DU-145 [7] = assay: Cytotoxicity against human DU145 cells assessed as decrease in cell viability up to 8 uM after 48 hrs in presence of pan-caspase inhibitor QVD-OPh by MTS assay; assay type: functional, cell-based; in short: as §3
JIMT-1 [8] = assay: Cytotoxicity against human JIMT1 cells assessed as decrease in cell viability up to 8 uM after 48 hrs in presence of pan-caspase inhibitor QVD-OPh by MTS assay; assay type: functional, cell-based; in short: as §3
JIMT-1 [9] = assay: Cytotoxicity against human JIMT1 cells assessed as decrease in cell viability up to 8 uM after 48 hrs in absence of pan-caspase inhibitor QVD-OPh by MTS assay; assay type: functional, cell-based; in short: as §3
Erythrocyte = assay: Induction of hemolysis in sheep erythrocytes at 30 uM after 30 mins by spectrophotometric analysis; assay type: functional, Ovis aries
MIA PaCa-2 [10] = assay: Cytotoxicity against human MIAPaCa2 cells assessed as cell death at 7.5 uM after 48 hrs by MTS assay; assay type: functional
In short: (§4)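 Equal numbers of cells were plated. After 24 h they were exposed to compounds (0–30 µM) for 48 h, then given MTS reagent (20% v/v) for 1–4 h. OD490 was read against cell-free blank wells; mean ± SD of 6 determinations. Media: BT-474 in DMEM/F12 + 10% FBS; DU-145, JIMT-1 and MDA-MB-231 in DMEM + 10% FBS; MiaPaCa-2 in DMEM + 10% FBS + 2.5% horse serum; PC-3 in F12K + 10% FBS; all with penicillin/streptomycin.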

DU-145 [11] = assay: Cytotoxicity against human DU145 cells assessed as cell death at 7.5 uM after 48 hrs by MTS assay; assay type: functional; in short: as §4
BT-474 [12] = assay: Cytotoxicity against human BT474 cells assessed as cell death at 7.5 uM after 48 hrs by MTS assay; assay type: functional; in short: as §4
MDA-MB-231 [13] = assay: Cytotoxicity against human MDA-MB-231 cells assessed as cell death at 7.5 uM after 48 hrs by MTS assay; assay type: functional; in short: as §4
PC-3 [14] = assay: Cytotoxicity against human PC3 cells assessed as cell death at 7.5 uM after 48 hrs by MTS assay; assay type: functional; in short: as §4
JIMT-1 [15] = assay: Cytotoxicity against human JIMT1 cells assessed as cell death at 7.5 uM after 48 hrs by MTS assay; assay type: functional; in short: as §4
BT-474 [16] = assay: Disruption of cancer stem cells spheroids derived from human BT474 cells at >=5 uM after 3 days by microscopic analysis; assay type: functional, cell-based; in short: as §2
BT-474 [17] = assay: Cytotoxicity against cancer stem cells derived from human BT474 cells assessed as cancer stem cell death at 7.5 uM after 3 days by MTS assay; assay type: functional
In short: (§5)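 CSCs were isolated from BT-474 using ALDH1 activity as the stemness marker. They were grown in ultra-low adhesion wells for 4 days to form spheroids. Spheroids were then exposed to compounds (0–20 µM) for 3 days. Viability was read by MTS assay and expressed as % of untreated control.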

DU-145 [18] = assay: Induction of cell death in human DU145 cells assessed as rounding up of cells at 6 uM after 6 hrs fluorescence microscopic analysis; assay type: functional, cell-based
In short: (§6)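 DU-145 cells were incubated with compounds at 6 µM for 6 h. They were then stained with cell-impermeant ethidium homodimer-1 and examined by fluorescence microscopy for cell rounding and red DNA staining. Cells given 0.01% Triton X-100 for 10 min served as the lysis control.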

JIMT-1 [19] = assay: Induction of cell death in human JIMT1 cells assessed as rounding up of cells at 4 uM after 6 hrs by fluorescence microscopic analysis; assay type: functional, cell-based
[20] = Stability in bovine liver extracts assessed as bovine liver glycosidase mediated compound cleavage by TLC analysis; assay type: ADME, Bos taurus; conditions: cattle
In short: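 A bovine liver glycosidase fraction in 0.05 M sodium citrate pH 5.0 was combined with 0.2 M citrate pH 4.4 buffer, substrate (30 mM stock) and Triton X-100 (10% stock) for solubilization. Controls were no enzyme and a β-D-glucose-based GAEL. After 1 h, methanol was added, the mixture was centrifuged, and the supernatant was analysed by TLC. Run in quadruplicate.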

DU-145 [21] = assay: Induction of membrane lysis in human DU145 cells at 6 uM after 6 hrs by EthD-1 staining based fluorescence microscopic analysis; assay type: functional, cell-based; in short: as §6
JIMT-1 [22] = assay: Induction of membrane lysis in human JIMT1 cells at 4 uM after 6 hrs by EthD-1 staining based fluorescence microscopic analysis; assay type: functional, cell-based
BXPC-3 = assay: Induction of cell death in human BxPC3 cells assessed as clear large vacuole formation at 5 uM after 4 hrs
MIA PaCa-2 [23] = assay: Cytotoxicity against human MIAPaCa2 cells assessed as cell death at 2 to 25 times CC50 after 48 hrs by MTS assay; assay type: functional; in short: as §4
DU-145 [24] = assay: Cytotoxicity against human DU145 cells assessed as cell death at 2 to 25 times CC50 after 48 hrs by MTS assay; assay type: functional; in short: as §4
BT-474 [25] = assay: Cytotoxicity against human BT474 cells assessed as cell death at 2 to 25 times CC50 after 48 hrs by MTS assay; assay type: functional; in short: as §4
MDA-MB-231 [26] = assay: Cytotoxicity against human MDA-MB-231 cells assessed as cell death at 2 to 25 times CC50 after 48 hrs by MTS assay; assay type: functional; in short: as §4
PC-3 [27] = assay: Cytotoxicity against human PC3 cells assessed as cell death at 2 to 25 times CC50 after 48 hrs by MTS assay; assay type: functional; in short: as §4
JIMT-1 [28] = assay: Cytotoxicity against human JIMT1 cells assessed as cell death at 2 to 25 times CC50 after 48 hrs by MTS assay; assay type: functional; in short: as §4
BT-474 [29] = assay: Disruption of cancer stem cells spheroids derived from human BT474 cells at 20 uM after 3 days by microscopic analysis; assay type: functional, cell-based; in short: as §2
BT-474 [30] = assay: Cytotoxicity against cancer stem cells derived from human BT474 cells assessed as cancer stem cell death at 20 uM after 3 days by MTS assay; assay type: functional; in short: as §5

## CCCCCCCCCCCCCCCCOC[C@H](CO[C@@H]1O[C@@H](CN)[C@H](O)[C@@H](O)[C@@H]1N)OC
MIA PaCa-2 [1]
  CC50: 4 to 11 µM
DU-145 [2]
  CC50: 4 to 11 µM
BT-474 [3]
  CC50: 4 to 11 µM
MDA-MB-231 [4]
  CC50: 4 to 11 µM
BT-474 [5]
  Activity: Active
DU-145 [6]
  Activity: Active
DU-145 [7]
  Activity: Active
JIMT-1 [8]
  Activity: Active
JIMT-1 [9]
  Activity: Active
Erythrocyte
  Activity: <5%

## CCCCCCCCCCCCCCCCOC[C@H](CO[C@@H]1O[C@@H](CN)[C@H](OCc2ccccc2)[C@@H](O)[C@@H]1N)OC
MIA PaCa-2 [1]
  CC50: 2 to 6 µM
DU-145 [2]
  CC50: 2 to 6 µM
BT-474 [3]
  CC50: 2 to 6 µM
MDA-MB-231 [4]
  CC50: 2 to 6 µM
MIA PaCa-2 [10]
  Activity: >95%
DU-145 [11]
  Activity: >95%
BT-474 [12]
  Activity: >95%
MDA-MB-231 [13]
  Activity: >95%
PC-3 [14]
  Activity: >95%
JIMT-1 [15]
  Activity: >95%
BT-474 [16]
  Activity: Active
BT-474 [17]
  Activity: >95%
DU-145 [6]
  Activity: Active
DU-145 [7]
  Activity: Active
JIMT-1 [8]
  Activity: Active
JIMT-1 [9]
  Activity: Active
Erythrocyte
  Activity: <5%
DU-145 [18]
  Activity: Active
JIMT-1 [19]
  Activity: Active
[20]
  Stability: Stable
DU-145 [21]
  Activity: inactive
JIMT-1 [22]
  Activity: inactive
BXPC-3
  Activity: Active

## CCCCCCCCCCCCCCCCOC[C@H](CO[C@@H]1O[C@H](CN)[C@@H](OCc2ccccc2)[C@H](O)[C@H]1N)OC
MIA PaCa-2 [1]
  CC50: 2 to 6 µM
DU-145 [2]
  CC50: 2 to 6 µM
BT-474 [3]
  CC50: 2 to 6 µM
MDA-MB-231 [4]
  CC50: 2 to 6 µM
MIA PaCa-2 [10]
  Activity: >95%
DU-145 [11]
  Activity: >95%
BT-474 [12]
  Activity: >95%
MDA-MB-231 [13]
  Activity: >95%
PC-3 [14]
  Activity: >95%
JIMT-1 [15]
  Activity: >95%
BT-474 [16]
  Activity: Active
BT-474 [17]
  Activity: >95%
Erythrocyte
  Activity: <5%
DU-145 [18]
  Activity: Active
JIMT-1 [19]
  Activity: Active
DU-145 [21]
  Activity: inactive
JIMT-1 [22]
  Activity: inactive

## COc1cccc2c1C(=O)c1c(O)c3c(c(O)c1C2=O)C[C@@](O)(C(=O)CO)C[C@@H]3O[C@H]1C[C@H](N)[C@H](O)[C@H](C)O1.Cl [DOXORUBICIN HYDROCHLORIDE]
MIA PaCa-2 [23]
  Activity: <90%
DU-145 [24]
  Activity: <90%
BT-474 [25]
  Activity: <90%
MDA-MB-231 [26]
  Activity: <90%
PC-3 [27]
  Activity: <90%
JIMT-1 [28]
  Activity: <90%
BT-474 [29]
  Activity: inactive
BT-474 [17]
  Activity: 75%
BT-474 [30]
  Activity: 72%
DU-145 [6]
  Activity: Active
DU-145 [7]
  Activity: inactive
JIMT-1 [8]
  Activity: inactive
JIMT-1 [9]
  Activity: Active
